# Screening data (PubChem)
# Only some compounds are listed: those with a hit (about 11% of all), similar ones and a draw of the others.
# RORa activator = RORA (human) activation. P35398. CHO-K1 Gal4-RORA LBD luciferase reporter, luminescence; percent increase over mock-subtracted basal signal. activation, % at 10 µM. actives 1.5% (n = 65,000). AID 560;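 active means activation above the mean of all tested compounds plus 3 SD, cut at about 49% in these data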;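 further: 0% = DMSO-treated RORA cells and 100% = added signal equal to DMSO minus mock-transfected cells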
# M1 antag = M1 muscarinic receptor (rat) antagonism; P08482; CHO-M1 cells, Fluo-4 calcium, ACh EC80 antagonist mode; stronger effect = lower value; B-score at 10 µM; actives 3.4% (n = 64,000);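 active means calcium fluorescence response, raw or row-and-column corrected B-score, differing from the plate sample mean either way at a set confidence level, mostly lower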
# SF1 activator = activates the human nuclear receptor SF-1; CHO-K1 Gal4-SF-1 LBD luciferase reporter; % increase over DMSO SF-1-specific signal; activation, % at 10 µM; actives 1.9% (n = 65,000); AID 522;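 active means activation above the mean activation of all tested compounds plus 3 SD, cut at about 50% in these data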
# Target sequence (Q13285 whole entry, looked up, the tested form may be a part): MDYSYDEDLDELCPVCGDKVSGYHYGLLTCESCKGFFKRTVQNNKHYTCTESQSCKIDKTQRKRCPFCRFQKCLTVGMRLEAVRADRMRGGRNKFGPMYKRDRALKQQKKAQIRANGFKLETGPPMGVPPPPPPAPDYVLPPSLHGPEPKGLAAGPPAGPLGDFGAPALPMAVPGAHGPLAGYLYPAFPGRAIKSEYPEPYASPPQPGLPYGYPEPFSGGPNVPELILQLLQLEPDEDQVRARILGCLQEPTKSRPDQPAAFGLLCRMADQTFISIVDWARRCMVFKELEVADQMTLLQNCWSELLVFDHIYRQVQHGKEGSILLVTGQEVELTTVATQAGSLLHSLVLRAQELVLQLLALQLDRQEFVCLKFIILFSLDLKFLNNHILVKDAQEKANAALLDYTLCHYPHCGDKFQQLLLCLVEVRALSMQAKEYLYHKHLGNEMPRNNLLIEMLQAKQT
#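 Test system: CHO-K1 cells co-transfected with Gal4 DBD–human SF-1 LBD, 5xGal4 luciferase reporter. Quantity: 4,000 cells per well. Compound: 10 µM only. Incubation: compound added 1 h post-seeding, 20 h exposure at 37 °C, 5% CO2. Detection: SteadyLite luciferase luminescence. Replication: one test per compound.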
# Htt clearance = mutant huntingtin protein clearance; HeLa Exon1htt(103Q)mCFP, aggregate imaging; zero = plate's median compound well; inhibition, % at 1.5 µM; actives 0.42% (n = 47,000);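 active means inhibition of aggregate fluorescence above about 70%, also judged a hit by eye on the cell image, limit read from the data, passing the limit was not always enough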;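 further: cells exposed to compound for three days before fixation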
# M1 ag = activates the M1 muscarinic receptor; B-score at 10 µM; actives 3% (n = 64,000); CHO-M1 cells, Fluo-4 calcium fluorescence, agonist mode; stronger effect = higher value;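 active means fluorescence rise, raw or as B-score row- and column-corrected plate score, outside the 99.7% band of its plate's samples, either direction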
# D1 allo mod = D1 dopamine receptor (human) allosteric modulation; actives 5.9% (n = 58,000); P21728; AID 641; HEK293 D1, CRE-luciferase, dopamine EC30 potentiation; actives deviate in either direction; B-score at 10 µM;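 active means luminescence count or its row- and column-corrected plate score outside the 99.7% band of the plate's sample wells, on either side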
# M1 antag confirm = M1 muscarinic receptor (rat) antagonism, confirmed | shares compounds with M1 antag | CHO-M1 cells, Fluo-4 calcium, ACh EC80 antagonism; stronger effect = lower value | calcium response (max-min fluorescence) at 10 µM | actives 43% (n = 1,700);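 active means calcium response below the same-plate mean of wells given acetylcholine alone at its 80%-effect dose, minus 3 SD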;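 further: raw fluorescence intensity difference in arbitrary instrument units and not normalized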
# mGluR4 antag = selectivity test for M1 antagonists: human mGluR4 receptor | shares compounds with M1 antag | CHO-mGluR4 calcium flux, Fluo-4 fluorescence, glutamate EC80; stronger effect = lower value | fluorescence response (max-min) at 10 µM | actives 0.9% (n = 1,700) | AID 678;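 active means fluorescence response below the plate's average for near-maximal glutamate wells, less 3 SD of those wells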;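 further: raw unnormalized fluorescence span taken in the window right after glutamate addition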
# Starred values were filed as active, the others as inactive; . = not tested or not shown.
SMILES,RORa activator,M1 antag,SF1 activator,Htt clearance,M1 ag,D1 allo mod,M1 antag confirm,mGluR4 antag
c1ccc2c(c1)OCC(c1nnc3sc(-c4cnccn4)nn13)O2 (stereo unspecified),1.2,.,-10.2,-63.3,.,0.589,.,.
Cc1sc2ncnc(Oc3ccc(-n4ccnc4)cc3)c2c1C,-6.0,0.00862,-22.5,.,0.554,.,.,.
CC(=O)N1CCc2cc(Br)cc(S(=O)(=O)NCCCN3CCCC(C)C3)c21 (stereo unspecified),-9.7,-0.431,-8.7,-71.2,0.323,0.0214,.,.
CCCCC(CC)Cn1c2nc3ccccc3nc2c2c(=N)oc(C)nc21 (stereo unspecified),5.5,-0.0854,-1.4,.,-0.501,1.22,.,.
O=c1[nH]c2ccsc2c(=O)n1-c1ccc(F)cc1,-7.7,0.187,0.4,0.1,-0.629,0.199,.,.
Cc1ccc(NC(=O)c2ccco2)cc1NC(=O)CSc1nnc(-c2cccs2)n1C,-10.2,-0.264,-1.4,.,-0.103,0.924,.,.
O=C(C1CCN(S(=O)(=O)c2ccc(F)cc2)CC1)N1CCOCC1,-6.1,0.903,0.6,11.1,0.797,-0.376,.,.
N#Cc1nc(COc2ccc(-c3ccccc3)cc2)oc1NCCCN1CCOCC1,-5.1,-2.98*,6.9,.,-1.21,-1.25,545,237
O=[N+]([O-])c1ccc(-c2cc(-c3ccncc3)nc3ccc4ccccc4c23)cc1,.,.,.,24.0,.,.,.,.
Cc1noc(/C=C/N(C)C)c1S(=O)(=O)N1CCCC(C(=O)NC2CCCCC2)C1 (stereo unspecified),21.4,-2.3*,8.8,.,-0.858,0.814,477,216
CN1CCc2c(sc3nc(SCC(N)=O)n(-c4ccccc4)c(=O)c23)C1,5.0,-0.0704,-7.4,.,-0.158,0.654,.,.
Cc1nn(Cc2ccccc2)c2sc(C(=O)N3CCN(Cc4ccc5c(c4)OCO5)CC3)cc12,2.8,-1.33,15.5,.,1.96,-1.21,.,.
O=C(CCN1CCc2ccccc2C1)Nc1cccc(F)c1,-3.5,-1.04*,-14.9,.,0.671,-1.14,601,250
Cc1nc(NC2=NCN(C3CCCCC3C)CN2)nc2ccccc12 (stereo unspecified),41.0,-4.95*,-3.8,59.2,-1.31,-0.199,258*,186
Cc1ccc(N=C2C(=S)N(c3ccc(C)cc3)C(=N)N2/N=C/c2ccc(Cl)cc2)cc1,.,.,.,23.3,.,.,.,.
O=C(CSc1ccc(-c2ccc(F)cc2)nn1)N1CCCCC1,30.1,-0.0925,6.8,4.0,0.744,-2.94,.,.
CC(N1CCOC1=O)S(=O)(=O)c1ccccc1 (stereo unspecified),.,.,.,24.3,.,.,.,.
COc1ccc(CC(=O)NC2CC(C)(C)NC(C)(C)C2)cc1,.,.,.,-85.3,.,.,.,.
CC1=C(C(=O)Nc2ccccc2C)C(c2ccc(C)o2)N2C(=O)CSC2=N1 (stereo unspecified),-11.5,-0.369,-11.6,.,-1.12,-1.22,.,.
COc1ccc(C(CC(=O)NC(C)(C)C)n2cccc2)cc1 (stereo unspecified),-12.0,0.186,14.2,.,-0.257,-0.0952,.,.
Nc1nc(CSc2ncccn2)nc(Nc2ccccc2)n1,.,.,.,-18.8,.,.,.,.
CCOC(=O)c1[nH]c2ccc(OC)cc2c1NC(=O)CCN1CCc2ccccc2C1,-13.9,-3.15*,-1.8,-14.3,1.39,.,418*,183
Cc1ccc(-c2nc(CSCC(=O)NCCN3CCN(Cc4ccccc4)CC3)c(C)o2)cc1,-30.8,-5.35*,-6.5,13.3,0.0192,-1.3,423*,253
O=C(NCCN1CCOCC1)c1ccc2c(c1)N(Cc1ccccc1)C(=O)CS2,-1.1,-2.98*,0.4,-50.0,-0.331,-0.877,344*,230
CCOC(=O)c1oc2ccccc2c1CSc1nnnn1-c1ccc(C)cc1,-12.1,0.759,-4.3,15.0,0.378,1.21,.,.
SMILES,RORa activator,M1 antag,SF1 activator,Htt clearance,M1 ag,D1 allo mod,M1 antag confirm,mGluR4 antag
O=C(CN1CCOCC1)OCCCC1CCCCC1,-4.4,-3.94*,0.7,-34.8,-0.904,.,517,194
CCOC(=O)c1snc(C(=O)NC2CCCCC2)c1N,56.8*,-2.73*,105.9*,.,0.237,0.376,641,206
C=CCn1c(SCC(=O)OC)nc2sc3c(c2c1=O)CCN(C)C3,10.6,-5.26*,7.9,35.0,0.0305,.,198*,212
CCC1(C)Cc2c(sc3c2c(=O)n(C)c2nnc(SCCc4ccccc4)n32)CO1 (stereo unspecified),-6.1,-3.13*,2.1,.,-1,0.215,489*,244
Cc1ccc(-c2nnc(N3CCN(C(=O)CSc4ncn[nH]4)CC3)c3ccccc23)cc1,-22.2,-2.9*,7.7,.,0.971,-1.9,484,225
O=C1c2ccccc2C(=O)N1CCOCCN1C(=O)c2ccccc2C1=O,-8.5,-3.25*,-14.9,50.3,0.452,-0.836,687,242
CCOc1ccc2nc(C(C)O)[nH]c2c1 (stereo unspecified),-8.8,0.403,-4.8,-26.6,-0.396,-0.541,.,.
COC(=O)C(OC(=O)c1ccc(OC)cc1)C(=O)OC,.,.,.,15.0,.,.,.,.
CCc1nc(SCc2ccc(C(=O)OC)o2)c2c(=O)n(C)c(=O)n(C)c2n1,-2.0,-6.72*,8.3,.,-1.04,3.76,280*,226
Cc1cc(C)n(-c2ccc(C(=O)NCc3ccc4c(c3)OCO4)cc2)n1,-7.7,-0.767,-5.5,.,-0.567,-1.5,.,.
Cn1c(Cc2cccs2)nnc1SC/C=C/c1ccccc1,-6.4,-0.772,11.2,-2.1,-0.0678,0.0882,.,.
O=c1c2c(nc3n1CCCCC3)-c1ccccc1CC21CCCC1,-11.4,-8.22*,-5.8,.,-0.894,-0.185,314*,264
Cc1noc(C)c1CSc1nc2ccccc2n1CCc1ccccc1,-10.8,-3.81*,1.7,-3.6,0.388,2.02,572,239
CCOc1cc(S(=O)(=O)n2nc(C)cc2C)ccc1F,-21.1,-5.23*,1.9,22.8,-0.977,.,398,249
CN1CCN(CCC(=O)N2c3ccccc3Sc3ccc(C(F)(F)F)cc32)CC1,.,.,.,27.7,.,.,.,.
CCN1CCN(c2ccc(NC(=O)c3ccc4c(c3)OCO4)cc2)CC1,32.0,-3.02*,37.2,34.3,0.0677,.,398*,267
Cn1c(CCNC(=O)c2ccco2)nc2cc(NS(=O)(=O)c3ccc(Cl)cc3)ccc21,-9.8,0.564,-10.8,.,-0.186,-0.394,.,.
Cc1onc(-c2ccccc2Cl)c1C(=O)N1CCN(c2cccc(Cl)c2)CC1,18.9,-0.0643,4.3,.,0.486,.,.,.
